From ChEMBL document CHEMBL1157693, “Microwave assisted synthesis and antimicrobial activity of 2-quinoxalinone-3-hydrazone derivatives” (2010)
Values after ≈ are worked out from the molar mass of the structure shown. Active and inactive are the calls of the source. The rule behind the calls is not given here.

How the values were obtained:
Format in all cases: functional
Bacillus subtilis [1] = test: Antibacterial activity against Bacillus subtilis NCIB 3610 after 24 hrs by agar well diffusion method
Outline: (§1)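 Agar well diffusion. Clinical isolates were first checked for viability, then grown in nutrient broth for 8 h at 37 °C. About 0.2 ml of broth culture was mixed into 18 ml molten diagnostic sensitivity test agar cooled to 45 °C and poured into plates. Compounds in DMSO went into bored wells, with streptomycin as reference. Plates stood 1 h for diffusion, then were incubated upright at 37 °C for 24 h. Clear inhibition zones were read in mm.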

Bacillus cereus [2] = test: Antibacterial activity against Bacillus cereus NCIB 6349 after 72 hrs; details: NCIB 6349, 72 h
Outline: (§2)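 MIC by the Russell and Furr method, run on selected Gram-positive and Gram-negative strains. Once the agar had set and its surface had dried, nutrient agar plates were streaked with overnight broth cultures. They were incubated at 37 °C for up to 72 h and scored for presence or absence of growth.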

Bacillus cereus [3] = test: Antibacterial activity against Bacillus cereus NCIB 6349 after 24 hrs by agar well diffusion method; outline: as §1
Klebsiella pneumoniae [4] = test: Antibacterial activity against Klebsiella pneumoniae NCIB 418 after 24 hrs by agar well diffusion method; outline: as §1
Bacillus anthracis [5] = test: Antibacterial activity against Bacillus anthracis after 24 hrs by agar well diffusion method
Escherichia coli [6] = test: Antibacterial activity against Escherichia coli NCIB 86 after 24 hrs by agar well diffusion method; outline: as §1
Klebsiella pneumoniae [7] = test: Antibacterial activity against Klebsiella pneumoniae NCIB 418 after 72 hrs; details: NCIB 418, 72 h; outline: as §2
Staphylococcus aureus [8] = test: Antibacterial activity against Staphylococcus aureus NCIB 8588 after 72 hrs; outline: as §2
[9] = system: Geobacillus stearothermophilus; test: Antibacterial activity against Bacillus stearothermophilus NCIB 8222 after 72 hrs; details: NCIB 8222, 72 h; outline: as §2
Pseudomonas aeruginosa = test: Antibacterial activity against Pseudomonas aeruginosa NCIB 950 after 24 hrs by agar well diffusion method; outline: as §1
Candida albicans = test: Antifungal activity against Candida albicans after 3 days by agar well diffusion method
Bacillus subtilis [10] = test: Antibacterial activity against Bacillus subtilis NCIB 3610 after 72 hrs; details: NCIB 3610, 72 h; outline: as §2
Staphylococcus aureus [11] = test: Antibacterial activity against Staphylococcus aureus NCIB 8588 after 24 hrs by agar well diffusion method; outline: as §1
Escherichia coli [12] = test: Antibacterial activity against Escherichia coli NCIB 86 after 72 hrs; details: NCIB 86, 72 h; outline: as §2
Shigella dysenteriae [13] = test: Antibacterial activity against Shigella dysenteriae after 24 hrs by agar well diffusion method
Pseudomonas fluorescens = test: Antibacterial activity against Pseudomonas fluorescens NCIB 3756 after 24 hrs by agar well diffusion method; outline: as §1
Shigella dysenteriae [14] = test: Antibacterial activity against Shigella dysenteriae after 72 hrs
Outline: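 MIC by agar dilution: compound-containing nutrient agar was set and surface-dried, then streaked with overnight broth culture of the clinical isolate. Incubated at 37 °C for up to 72 h and scored for presence or absence of growth. Streptomycin was the reference.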

[15] = system: Geobacillus stearothermophilus; test: Antibacterial activity against Bacillus stearothermophilus NCIB 8222 after 24 hrs by agar well diffusion method; outline: as §1
Bacillus anthracis [16] = test: Antibacterial activity against Bacillus anthracis after 72 hrs

Compound	inhibition zone (IZ) (Bacillus subtilis [1])	MIC (Bacillus cereus [2]) [µg/mL]	inhibition zone (IZ) (Bacillus cereus [3])	inhibition zone (IZ) (Klebsiella pneumoniae [4])	inhibition zone (IZ) (Bacillus anthracis [5])	inhibition zone (IZ) (Escherichia coli [6])	MIC (Klebsiella pneumoniae [7]) [µg/mL]	MIC (Staphylococcus aureus [8])	MIC [9] [µg/mL]	inhibition zone (IZ) (Pseudomonas aeruginosa)	inhibition zone (IZ) (Candida albicans) [mm]	MIC (Bacillus subtilis [10]) [µg/mL]	inhibition zone (IZ) (Staphylococcus aureus [11])	MIC (Escherichia coli [12]) [µg/mL]	inhibition zone (IZ) (Shigella dysenteriae [13])	inhibition zone (IZ) (Pseudomonas fluorescens)	MIC (Shigella dysenteriae [14])	inhibition zone (IZ) [15]	MIC (Bacillus anthracis [16])	MIC (Staphylococcus aureus [8]; NCIB 8588, 72 h) [µg/mL]
O=c1[nH]c2ccccc2nc1NN=C1CCCC1	12 mm	15.6 (≈ 64.4 µM)	20 mm	14 mm	10 mm	17 mm	15.6 (≈ 64.4 µM)	inactive	62.5 (≈ 258 µM)	0 mm	29	31.3 (≈ 129 µM)	0 mm	31.3 (≈ 129 µM)	12 mm	10 mm	62.5 µg/mL (≈ 258 µM)	14 mm	125 µg/mL (≈ 516 µM)	–
CC/C(C)=N\Nc1nc2ccccc2[nH]c1=O	16 mm	7.8 (≈ 33.9 µM)	25 mm	19 mm	12 mm	21 mm	62.5 (≈ 271 µM)	–	31.3 (≈ 136 µM)	0 mm	22	31.3 (≈ 136 µM)	19 mm	31.3 (≈ 136 µM)	0 mm	0 mm	inactive	17 mm	62.5 µg/mL (≈ 271 µM)	15.6 (≈ 67.7 µM)
CC(C)=NNc1nc2ccccc2[nH]c1=O	30 mm	15.6 (≈ 72.1 µM)	24 mm	12 mm	14 mm	30 mm	15.6 (≈ 72.1 µM)	–	7.8 (≈ 36.1 µM)	0 mm	31	7.8 (≈ 36.1 µM)	12 mm	7.8 (≈ 36.1 µM)	13 mm	0 mm	31.3 µg/mL (≈ 145 µM)	30 mm	62.5 µg/mL (≈ 289 µM)	62.5 (≈ 289 µM)
O=C1Nc2ccc(Br)cc2/C1=N/Nc1nc2ccccc2[nH]c1=O	13 mm	62.5 (≈ 163 µM)	15 mm	15 mm	8 mm	13 mm	31.3 (≈ 81.5 µM)	–	15.6 (≈ 40.6 µM)	0 mm	15	62.5 (≈ 163 µM)	20 mm	62.5 (≈ 163 µM)	11 mm	11 mm	125 µg/mL (≈ 325 µM)	22 mm	125 µg/mL (≈ 325 µM)	15.6 (≈ 40.6 µM)
C/C(=N\Nc1nc2ccccc2[nH]c1=O)c1cc2cc(Br)ccc2oc1=O	30 mm	62.5 (≈ 147 µM)	15 mm	18 mm	16 mm	18 mm	62.5 (≈ 147 µM)	–	7.8 (≈ 18.3 µM)	0 mm	21	7.8 (≈ 18.3 µM)	14 mm	62.5 (≈ 147 µM)	0 mm	0 mm	inactive	29 mm	62.5 µg/mL (≈ 147 µM)	62.5 (≈ 147 µM)
NYSTATIN	inactive	–	inactive	inactive	inactive	inactive	–	–	–	inactive	–	–	inactive	–	inactive	inactive	–	inactive	–	–
O=c1[nH]c2ccccc2nc1N/N=C1\CCCCC1Cl (centres undefined)	16 mm	31.3 (≈ 108 µM)	12 mm	13 mm	14 mm	12 mm	31.3 (≈ 108 µM)	–	31.3 (≈ 108 µM)	0 mm	15	15.6 (≈ 53.7 µM)	12 mm	62.5 (≈ 215 µM)	0 mm	9 mm	inactive	14 mm	31.3 µg/mL (≈ 108 µM)	62.5 (≈ 215 µM)
C/C(=N\Nc1nc2ccccc2[nH]c1=O)c1cc2cc(Cl)ccc2oc1=O	33 mm	7.8 (≈ 20.5 µM)	30 mm	32 mm	25 mm	30 mm	7.8 (≈ 20.5 µM)	–	7.8 (≈ 20.5 µM)	14 mm	14	7.8 (≈ 20.5 µM)	32 mm	7.8 (≈ 20.5 µM)	19 mm	10 mm	15.6 µg/mL (≈ 41 µM)	30 mm	7.8 µg/mL (≈ 20.5 µM)	15.6 (≈ 41 µM)
NNc1nc2ccccc2[nH]c1=O	20 mm	15.6 (≈ 88.5 µM)	28 mm	10 mm	24 mm	25 mm	125 (≈ 710 µM)	–	15.6 (≈ 88.5 µM)	15 mm	18	15.6 (≈ 88.5 µM)	24 mm	15.6 (≈ 88.5 µM)	22 mm	0 mm	125 µg/mL (≈ 710 µM)	15 mm	15.6 µg/mL (≈ 88.5 µM)	125 (≈ 710 µM)
O=c1[nH]c2ccccc2nc1NN=C1CCCCC1	16 mm	15.6 (≈ 60.9 µM)	25 mm	17 mm	0 mm	11 mm	15.6 (≈ 60.9 µM)	–	31.3 (≈ 122 µM)	0 mm	21	31.3 (≈ 122 µM)	19 mm	62.5 (≈ 244 µM)	10 mm	12 mm	125 µg/mL (≈ 488 µM)	15 mm	inactive	15.6 (≈ 60.9 µM)
O=c1[nH]c2ccccc2nc1N/N=C1\CCCCC1Br (centres undefined)	20 mm	7.8 (≈ 23.3 µM)	28 mm	12 mm	19 mm	13 mm	31.3 (≈ 93.4 µM)	–	31.3 (≈ 93.4 µM)	0 mm	19	7.8 (≈ 23.3 µM)	13 mm	31.3 (≈ 93.4 µM)	15 mm	0 mm	15.6 µg/mL (≈ 46.5 µM)	13 mm	15.6 µg/mL (≈ 46.5 µM)	31.3 (≈ 93.4 µM)
CCC(CC)=NNc1nc2ccccc2[nH]c1=O	20 mm	7.8 (≈ 31.9 µM)	28 mm	15 mm	0 mm	15 mm	31.3 (≈ 128 µM)	–	7.8 (≈ 31.9 µM)	0 mm	18	31.3 (≈ 128 µM)	10 mm	31.3 (≈ 128 µM)	0 mm	0 mm	inactive	25 mm	inactive	62.5 (≈ 256 µM)
